Screening data from PubChem.
miR122 inh: miR-122 Renilla sensor signal increase in Huh7, primary screen, miR-122 inhibitor project, cell-based, single point, plate reader; Huh7 miR-122 Renilla luciferase sensor, 48 h; neutral wells = 0, positive control = 100; activation (reporter increase), % at 12.5 µM; hit rate 0.3% among 340,000; AID 602342, 2012;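 active = mean replicate activation score at least 90 and every replicate individually at or above 90; inconclusive = only one of the two criteria met; inactive = neither criterion met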;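 note: higher luciferase means less miR-122 activity so hits act as miR-122 inhibitors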
S100A4 inh HTS: inhibitors of S100A4-myosin IIA peptide binding, primary screen, biochemical, fluorescence polarization, TAMRA-MyoIIA peptide; Protein S100-A4 (Homo sapiens), P26447; inhibition, % at 10.7 µM; hit rate 0.14% among 360,000;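 active = mean inhibition of at least 70% across replicates, with every replicate also reaching that level; inconclusive = mean inhibition reaches 70% but some replicates fall short; inactive = mean inhibition below 70%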
Target sequence (P26447 whole entry, looked up): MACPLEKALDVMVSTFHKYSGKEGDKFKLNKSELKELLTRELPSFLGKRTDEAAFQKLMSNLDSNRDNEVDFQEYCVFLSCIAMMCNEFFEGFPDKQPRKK
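Test system – S100A4 monomer (human) · Compound – single-point compound testing · Schedule – 5 min incubation before reading · Probe or stimulus – TAMRA-labelled myosin IIA heavy-chain peptide probe, 5 nM · Benchmarks – neutral control DMSO, positive control TFP · Medium – Calcium-containing HEPES buffer, pH 7.2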
Rtt109 HAT inh: inhibitors of C. albicans Rtt109/Vps75 HAT, primary screen, biochemical, ThioGlo CoA-SH fluorescence, plate reader. hit rate 0.16% among 330,000. AID 540336, 2011. purified Rtt109/Vps75, 4 h. inhibition, % at 34.9 µM;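 active = inhibition of at least 50% in every replicate; inconclusive = best replicate reaches 50% inhibition but some replicates fall short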
ERAP1 HTS inh: human ERAP1 aminopeptidase inhibitors, primary screen, biochemical, single point, plate reader | inhibition, % at 10.7 µM | Endoplasmic reticulum aminopeptidase 1 (Homo sapiens), Q9NZ08 | recombinant ERAP1, Leu-AMC fluorescence, 60 min | hit rate 0.15% among 340,000;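 active = mean replicate inhibition of at least 30%, or all replicates individually reaching that 30% level; inactive = mean below 30% and not every replicate reaching it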;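 note: 0% = neutral control wells and 100% = L-leucinethiol positive control wells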
MLL AF4-AF9 inh: inhibitors of AF4 peptide binding to AF9, primary screen, biochemical, AlphaScreen, biotin-AF4 peptide, FLAG-AF9, single point; inhibition, % at 10 µM; AID 651704, 2012; hit rate 0.47% among 350,000; Protein AF-9 (Homo sapiens), P42568;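 active = every replicate reaching a set inhibition limit, whatever the replicate mean, cut at about 25% in these data; inconclusive = mean inhibition reaches that limit but some replicates miss it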;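 note: 0% = plate neutral control median and 100% = total signal loss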
Target sequence (P42568 whole entry, looked up): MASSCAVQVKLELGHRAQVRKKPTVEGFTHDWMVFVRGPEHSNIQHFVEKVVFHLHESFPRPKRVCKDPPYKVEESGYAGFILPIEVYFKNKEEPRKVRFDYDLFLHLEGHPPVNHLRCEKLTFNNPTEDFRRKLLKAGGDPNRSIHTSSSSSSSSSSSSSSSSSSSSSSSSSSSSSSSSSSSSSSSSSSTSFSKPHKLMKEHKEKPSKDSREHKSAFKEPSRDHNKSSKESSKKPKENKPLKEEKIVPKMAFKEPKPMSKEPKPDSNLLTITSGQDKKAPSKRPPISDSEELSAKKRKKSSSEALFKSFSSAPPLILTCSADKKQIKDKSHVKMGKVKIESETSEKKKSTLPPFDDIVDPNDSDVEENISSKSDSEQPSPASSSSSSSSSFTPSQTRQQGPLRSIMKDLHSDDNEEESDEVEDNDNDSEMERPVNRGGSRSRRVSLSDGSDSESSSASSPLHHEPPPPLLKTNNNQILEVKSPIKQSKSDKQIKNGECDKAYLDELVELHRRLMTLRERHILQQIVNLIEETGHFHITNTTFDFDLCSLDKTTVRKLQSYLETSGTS
Numbers without * were called inactive; i = inactive; ? = inconclusive; . = no result given; ! = repeats disagree; [ ] = dose if it differs, or a comment. In the library only some 0.86% were active in any assay of this set; here they are far more common.

SMILES	miR122 inh	S100A4 inh HTS	Rtt109 HAT inh	ERAP1 HTS inh	MLL AF4-AF9 inh
O=C(C[C@@H]1CC[C@H]2NC[C@H](O)COC[C@@H]2O1)NCCN1CCCC1	.	9	.	-1	3
C[C@@H]1CN([C@@H](C)CO)C(=O)c2cccc(NC(=O)c3nc4ccccc4s3)c2O[C@@H]1CN(C)Cc1ccncc1	1[16.7 µM]	55	.	-13	5
CNC(=O)C[C@@H]1CC[C@@H]2[C@H](COC[C@@H](O)CN2C(=O)Nc2cccc(OC)c2)O1	2[16.7 µM]	12	.	0	0
CCCN(C)C[C@H]1Oc2cc(C#Cc3ccccc3)ccc2S(=O)(=O)N([C@H](C)CO)C[C@H]1C	17[16.7 µM]	-3	.	-3	9
Cc1ccc(-c2nnc(Nc3ccccc3)c3ccccc23)cc1S(=O)(=O)NCC1CCCO1 (stereo unspecified)	127*	.	-6	.	.
CO[C@H]1CN(C)C(=O)c2ccc(NC(=O)C3CCCC3)cc2OC[C@@H](C)N(CC2CC2)C[C@H]1C	.	11	.	4	-1
C[C@@H]1CCCCO[C@@H](CN(C)C(=O)c2ccccc2)[C@H](C)CN([C@@H](C)CO)C(=O)c2cc(NS(=O)(=O)c3cccs3)ccc2O1	-5[16.7 µM]	1	.	1	1
Cc1noc(C)c1NC(=O)N(C)C[C@@H]1Oc2ncc(C#CC(C)(C)O)cc2C(=O)N([C@H](C)CO)C[C@@H]1C	-6[16.7 µM]	-3	.	1	-1
O=C(Nc1ccc(Br)cc1)c1cccc(S(=O)(=O)Nc2cnc3ccccc3c2)c1	.	.	21	.	.
CN(C)C(=O)c1cccc(-c2ccccc2[C@@H]2[C@@H](C#N)N(C(=O)C3CCCC3)[C@@H]2CO)c1	.	-2	.	1	-6
COc1ccc(/C=C\c2cc(OC)c(OC)cc2CC[N+](C)(C)C)cc1OC	.	-1	13	99*	0
O=C1C=C(N2CCOCC2)c2ccccc2C1=O	.	-8	8	0	3
CC(=O)Nc1ccc(Nc2ncnc(N)c2[N+](=O)[O-])cc1	.	3	1	3	50*
CN1CCN(C(=O)c2cccc(-c3cc(O)c4ncccc4c3)c2)CC1	11	-1	13	-5	.
C[C@@H]1CN([C@@H](C)CO)C(=O)c2cccc(NC(=O)NC3CCCCC3)c2O[C@@H]1CN(C)Cc1ccc(Oc2ccccc2)cc1	1[16.7 µM]	2	.	1	5
CC[n+]1ccc(/C=C/c2ccc(N(C)C)cc2)c2ccccc21	.	43	-12	16	73*
Cc1ccc(C(C)C)cc1S(=O)(=O)NCc1ccccn1	283*	6	-3	1	2
CN(CC(=O)Nc1cccc(F)c1)C(=O)CCc1nc2ccccc2c(=O)[nH]1	-2	-3	5	49*	-2
CCN(CC)S(=O)(=O)c1cc(NS(=O)(=O)c2cc(Cl)ccc2Cl)ccc1C	392*	23	2	-3	5
COCCCn1c(=O)/c(=C\c2ccc(OC(F)F)c(OC)c2)s/c1=C(/C#N)C(N)=O	.	3	-38	.	-4
CCCCn1c(N)c(N(Cc2ccccc2OC)C(=O)c2sccc2C)c(=O)[nH]c1=O	.	-2	50*	4	-1
CC(C)(C)C(=O)C1=C(O)C(=O)N(Cc2ccccc2)C1c1ccccc1F (stereo unspecified)	239*	5	3	-2	-1
O=C(N[C@H]1CC[C@@H](CCNC(=O)C2CC2)O[C@@H]1CO)c1ccccn1	.	6	.	-1	-1
O=C(O)c1cc(N2N=C(C(F)(F)F)/C(=C/C=C/c3ccco3)C2=O)ccc1Cl	.	-7	-7	33*	-9
C[C@@H]1CN([C@H](C)CO)C(=O)c2cccc(NC(=O)CCCCCC(=O)Nc3ccccc3N)c2O[C@@H]1CN(C)S(=O)(=O)c1cccs1	.	21	.	1	-4
SMILES	miR122 inh	S100A4 inh HTS	Rtt109 HAT inh	ERAP1 HTS inh	MLL AF4-AF9 inh
COc1ccc(Cl)cc1NC(=O)CN(C)C(=O)c1cccc(S(=O)(=O)N2CCN(C)CC2)c1	.	-1	3	-5	5
CCC(=O)N1[C@H](CN(C)C(C)=O)[C@@H](c2ccc(-c3cccnc3)cc2)[C@@H]1CO	-7[16.7 µM]	2	.	0	-1
CO[C@H]1CC[C@H]2CCOc3c(C#N)cccc3C(=O)N(C)CCCC(=O)N(C)C[C@H]1O2	.	-7	.	4	-4
c1ccc(N2CCCCC2)c(Nc2nc3ccccc3n3cnnc23)c1	9	-2	-4	-1	2
NC(N)=NN=Cc1ccnc2ccccc12	.	2	.	-11	5
CC(=Nc1ccccc1)C1=C(O)C(Cc2cccc(F)c2)NC1=O (stereo unspecified)	158*	-4	.	3	-1
Cc1ccc2ccccc2c1C(O)c1ncc(-c2ccccc2F)[nH]1 (stereo unspecified)	175*	-3	.	0	2
O=C1C(N2CCOCC2)=Cc2cccc3cccc1c23	-5	90*	.	2	2
COc1ccc2c3c(n(C)c2c1)[C@@H](CO)NCC31CN(Cc2ccccc2Cl)C1	.	2	.	0	39*
C[C@@H]1CN([C@@H](C)CO)C(=O)c2cc(/C=C/c3ccccc3)cnc2O[C@H]1CN(C)Cc1ccccc1F	29[16.7 µM]	34	.	1	28*
Oc1c(C(c2ccccn2)N2CCC(Cc3ccccc3)CC2)cc(Cl)c2cccnc12 (stereo unspecified)	.	4	.	0	45*
O=C(Nc1cccc(CNCCc2c[nH]c3ccccc23)c1)c1ccccc1Cl	-3	-1	3	-10	35*
O=C(CSC1=Nc2ccccc2C2=NC(Cc3c[nH]c4ccccc34)C(=O)N12)NC1CCCCC1 (stereo unspecified)	18	.	.	.	.
Cn1c2ccccc2c(=O)c2cc(NCCCN3CCOCC3)ccc21	-8	-3	i	52*	-26
CCCCCC(O)CCCC(=O)O (stereo unspecified)	-1	-8	-3	-3	-5
Cc1noc(C)c1S(=O)(=O)N(C)C[C@H]1OCCCC[C@H](C)Oc2ccc(NC(=O)Cc3ccccc3)cc2C(=O)N([C@H](C)CO)C[C@@H]1C	9[16.7 µM]	-7	.	0	0
Cc1ccc(Cc2c(C)nc3nc(SCC(=O)NCCCN4CCCCCC4)nn3c2C)cc1	.	0	.	4	33*
COc1cccc(-c2ccc3c(c2)[C@@H]2[C@@H](CCN2C(=O)C2CCCC2)[C@H](CO)N3)c1	.	-2	.	0	32*
Oc1c(C(Nc2ccccn2)c2cccnc2)cc(Cl)c2cccnc12 (stereo unspecified)	.	3	-6	-2	43*
C[C@@H]1CN([C@@H](C)CO)C(=O)c2cc(NC(=O)CCC(F)(F)F)ccc2O[C@@H]1CN(C)C(=O)Nc1ccc(F)cc1	11[16.7 µM]	96*	.	-4	0
CCCNC(=O)N1C[C@H](O)COC[C@@H]2O[C@H](CC(=O)N[C@H]3CCN(Cc4ccccc4)C3)CC[C@H]21	19[16.7 µM]	87*	.	2	-8
COc1ccc2c3c(n(C)c2c1)[C@@H](CO)N(Cc1ccccc1F)CC31CCN(CC2CC2)CC1	.	2	.	-4	33*
COc1ccccc1C(=O)COC(=O)CN1C(=O)NC2(CCCC2)C1=O	.	93*	5	-1	-1
CC[n+]1c(/C=C/N(C)c2ccccc2)oc2ccccc21	-2	-8	2	4	4
